Most compounds without a hit are left out; they make up all but 2.4% or so of the library.
NPY2 pot ag – potentiates or activates human NPY-Y2 receptor. P49146. cells expressing NPY-Y2, potentiator/agonist read-out. activation, % at 3.6 µM. hit rate 0.45% among 220,000; in the data active = activation above about 27%;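 note: cells stimulated with NPY near EC25 plus isoproterenol at EC100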
Target sequence (P49146 whole entry, looked up): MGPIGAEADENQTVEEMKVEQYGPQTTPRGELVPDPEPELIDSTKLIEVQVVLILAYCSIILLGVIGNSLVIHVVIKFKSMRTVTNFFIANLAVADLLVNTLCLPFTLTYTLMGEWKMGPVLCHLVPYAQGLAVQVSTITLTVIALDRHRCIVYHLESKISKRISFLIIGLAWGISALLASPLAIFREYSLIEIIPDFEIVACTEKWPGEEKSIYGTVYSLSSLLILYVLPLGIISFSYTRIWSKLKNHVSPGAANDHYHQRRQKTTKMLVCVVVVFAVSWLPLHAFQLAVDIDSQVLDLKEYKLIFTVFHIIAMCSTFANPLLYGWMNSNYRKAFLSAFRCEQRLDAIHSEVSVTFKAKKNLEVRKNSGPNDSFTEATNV
S1P4 ag – agonists of human S1P4 receptor. activation, % at 4.98 µM. S1P4-expressing cell line, agonist reporter assay. hit rate 0.35% among 220,000. O95977; in the data active = activation above about 11%
NPY1 pot ag – potentiates or activates human NPY-Y1 receptor; activation, % at 3.6 µM; hit rate 0.37% among 220,000; NPY-Y1 expressing cells, potentiator/agonist activation; P25929; in the data active = activation above about 33%, passing the limit was not always enough;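 note: cells stimulated with NPY at EC10 then isoproterenol at EC100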
NPY-Y2 antag – NPY-Y2 (human) receptor antagonism. NPY-Y2 expressing cells, antagonist mode. inhibition, % at 2.7 µM. hit rate 0.99% among 140,000. AID 793; in the data active = inhibition above about 17%
S1P4 antag – human S1P4 receptor antagonism | O95977 | S1P4-expressing cells, antagonist mode, reporter read-out | inhibition, % at 4.98 µM | hit rate 0.26% among 220,000 | AID 1510; in the data active = inhibition above about 29%
NPY Y1 blocker – NPY-Y1 (human) receptor antagonism; AID 1040; HEK293-CNG Y1 cells, membrane potential fluorescence; NPY at EC95, then isoproterenol; hit rate 1% among 200,000; inhibition, % at 3.6 µM; P25929;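 active = inhibition above the campaign mean inhibition of all tested compounds plus 3 SD, cut at about 20% in these data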
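Material: HEK293 cells with Y1 receptor plus CNG channel; times: compound incubation 1 h at room temperature, readout 45 min post-stimulation; signal: fluorescence, membrane potential probe; read-out basis: fluorescence ratio normalized to % inhibition between controls; benchmarks: full-block control isoproterenol-only wells, zero-block control NPY plus isoproterenol wells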
NPY-Y1 pot conf – confirmation of human NPY-Y1 receptor potentiators or agonists; shares compounds with NPY1 pot ag; cell-based NPY-Y1 potentiator/agonist assay; activation, % at 3.6 µM; hit rate 20% among 280; in the data active = activation above about 45%;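 note: cells challenged with NPY at its EC10 plus isoproterenol stimulus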
NPY-Y2 counter – potentiates or activates NPY-Y2, counter-screen for NPY-Y1 hits | shares compounds with NPY1 pot ag | HEK293-CNG cells, membrane-potential fluorescence (FLIPR), 1536-well | activation, % at 3.6 µM | hit rate 20% among 280 | AID 1649; in the data active = activation above about 33%
NPY-Y1 agonist – human NPY-Y1 agonism as potentiator counter-screen; shares compounds with NPY1 pot ag; HEK293 Y1-CNGC, membrane potential fluorescence, agonist mode; activation, % at 3.6 µM; hit rate 50% among 280; AID 1697;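 active = percent activation above the mean of DMSO-only control wells plus 3 SD of those wells, cut at about 18% in these data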;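 note: cells challenged with isoproterenol plus Ro 20-1724 with no NPY in test wells; Y1 agonism lowers isoproterenol-driven cAMP and reduces probe fluorescence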
NPY-Y2 agonist – counter-screen for NPY-Y1 potentiators or agonists: agonists of NPY-Y2; shares compounds with NPY1 pot ag; HEK293 Y2-CNGC, membrane potential fluorescence, agonist mode; activation, % at 3.6 µM; hit rate 67% among 280; AID 1698;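 active = activation above the solvent-only control wells' mean plus 3 SD, cut at about 11% in these data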;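 note: agonism lowers cAMP so well fluorescence drops in active wells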
CNGC counter – CNG channel inhibition, counter-screen for NPY-Y1 potentiators. shares compounds with NPY1 pot ag. HEK293-CNG parental, isoproterenol cAMP, membrane potential fluorescence. inhibition, % at 3.6 µM. hit rate 42% among 280;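 active = inhibition above the mean of stimulated solvent-only control wells plus 3 SD, cut at about 22% in these data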
A number is an active result; - = inactive; . = no result shown.

SMILES | NPY2 pot ag | S1P4 ag | NPY1 pot ag | NPY-Y2 antag | S1P4 antag | NPY Y1 blocker | NPY-Y1 pot conf | NPY-Y2 counter | NPY-Y1 agonist | NPY-Y2 agonist | CNGC counter
Cc1ccc(S(=O)(=O)N(CC(=O)Nc2ccccc2C(=O)O)c2ccc(Cl)cc2)cc1 | - | - | 44 | . | - | - | - | - | - | 20 | -
CCOC(=O)Cn1c(=O)oc2cc(S(=O)(=O)NCc3cccs3)ccc21 | - | - | 33 | - | - | - | 48 | - | 46 | 29 | 61
COc1cc(/C=N/NC(=O)C(Cc2c[nH]c3ccccc23)NC(=O)OCC(C)C)cc([N+](=O)[O-])c1OCc1ccccc1 (configuration not stated) | - | - | 39 | . | - | - | - | - | 24 | 38 | 25
O=C(CN1c2ccccc2Sc2ccccc21)NNC(=S)Nc1ccc(Cl)cc1Cl | - | - | 68 | - | - | - | - | 37 | - | 46 | 27
O=C1/C(=C/c2ccccn2)SC(=S)N1c1cccc(O)c1 | - | - | 54 | . | - | . | 57 | 38 | 41 | 37 | 32
COc1ccc(NC(=O)CSc2nnc(C3CCCCC3)n2N)cc1 | - | - | - | . | - | . | . | . | . | . | .
C#CCOC(=O)Nc1cc(C)n(-c2ccccc2)n1 | - | - | - | . | - | . | . | . | . | . | .
COc1cc(NC(=O)c2ccc([N+](=O)[O-])o2)ccc1NC(=O)c1cccs1 | - | - | - | . | - | - | . | . | . | . | .
O=c1ccc(Cl)cn1Cc1ccccc1F | - | - | - | - | - | - | . | . | . | . | .
O=C1C2C3c4ccccc4C(Br)(c4ccccc43)C2C(=O)N1c1ccccc1O (configuration not stated) | - | - | 38 | - | - | - | - | - | 26 | 15 | 32
Cc1ccc2c(c1)-c1c(ssc1=S)C(C)(C)N2C(=O)CSc1nncn1C | - | - | - | - | - | - | . | . | . | . | .
Clc1cc(Cl)cc(Nc2ncn[nH]2)c1 | - | - | - | - | - | - | . | . | . | . | .
O=C(CC(SCc1ccco1)c1ccc(O)cc1)c1cccs1 (configuration not stated) | - | - | - | - | - | - | . | . | . | . | .
COc1ccc2cc(C3(C)NC(=O)NC3=O)ccc2c1 (configuration not stated) | - | - | 68 | - | - | - | - | - | - | - | -
Cn1c2ccccc2c2cc(C(=O)O)ccc21 | - | - | - | - | - | - | . | . | . | . | .
CCOC(=O)C1=C(c2ccccc2)NC(=O)NC1c1cc(Br)c(O)c(OC)c1 (configuration not stated) | - | - | 42 | . | - | - | - | - | - | - | -
O=C(NC1(C(=O)NC2CCCCC2)CCCCC1)c1ccc2c(c1)OCO2 | - | - | - | - | - | - | . | . | . | . | .
CN=c1scc(-c2ccccc2F)n1/N=C/c1ccc[nH]1 | - | - | - | . | - | - | . | . | . | . | .
O=[N+]([O-])c1ccc(/C=C/C2=NN(c3ccccc3)C(c3ccco3)C2)o1 (configuration not stated) | - | - | 36 | . | - | - | 60 | 45 | 56 | 58 | 45
O=S(=O)(NC1CC1)c1ccc(S(=O)(=O)N2CCC3(CC2)OCCO3)cc1 | - | - | - | . | - | - | . | . | . | . | .
CC(C)(C)NC(=O)C(c1ccc(O)cc1)N(C(=O)Cn1nnc(-c2ccc(F)cc2)n1)c1ccccc1F (configuration not stated) | - | - | 52 | . | - | - | - | - | 19 | 16 | -
COc1cc2c(cc1NC(=O)CN1C(=O)NC3(CCc4ccccc43)C1=O)oc1ccccc12 (configuration not stated) | - | - | 35 | - | - | - | 62 | 39 | 37 | 44 | 45
CC(C)(C)C(=O)/C=C/c1ccc(Oc2ccccc2)cc1 | - | - | - | . | - | . | . | . | . | . | .
CCn1c(SCC(=O)Nc2ccc3c(c2)oc2ccccc23)nnc1-c1ccc(N)cc1 | - | - | 46 | - | - | - | - | 37 | 38 | 43 | -
N/C(=N\OC(=O)Cc1cccs1)c1ccc(Br)cc1 | - | - | - | - | - | - | . | . | . | . | .
SMILES | NPY2 pot ag | S1P4 ag | NPY1 pot ag | NPY-Y2 antag | S1P4 antag | NPY Y1 blocker | NPY-Y1 pot conf | NPY-Y2 counter | NPY-Y1 agonist | NPY-Y2 agonist | CNGC counter
COc1ccc(C(=O)NC2CCCCCC2)cc1S(=O)(=O)Nc1ccc(Br)cc1 | - | - | 48 | - | - | - | 44 | - | 42 | 31 | 40
Cc1c(NC(=O)C(C)OC(=O)c2c3c(nc4ccccc24)CCC3)c(=O)n(-c2ccccc2)n1C (configuration not stated) | - | - | - | - | - | - | . | . | . | . | .
CC(C)(C)OC(=O)N1CCC[C@H]1c1nnc(SCC(=O)Nc2ccc(Br)cc2)o1 | - | - | - | . | - | . | . | . | . | . | .
CCS(=O)(=O)N1CCN(c2ccc(Cl)cc2[N+](=O)[O-])CC1 | - | - | - | - | - | - | . | . | . | . | .
Cc1ccccc1C(=O)N1CCN(c2ccc(NC(=S)NC(=O)c3cccs3)cc2)CC1 | - | - | 36 | . | - | - | - | - | - | 15 | -
O=C(COC(=O)c1ccc(NS(=O)(=O)c2cccs2)cc1O)Nc1nc2ccccc2s1 | - | - | 43 | . | - | - | - | - | 38 | 25 | 22
CCC(C)NC(=O)Cn1c(=O)n(CCCCCC(=O)Nc2ccccc2)c(=O)c2sccc21 (configuration not stated) | - | - | - | - | - | - | . | . | . | . | .
O=C(Nc1ccncc1)c1ccc2c(c1)C(=O)N(C1CCCCC1)C2=O | - | - | 45 | - | - | - | - | - | 18 | - | -
O=C(CSc1ccsc1[N+](=O)[O-])NCc1ccco1 | - | - | - | . | - | - | . | . | . | . | .
COc1ccc(CCn2c(C)cc(C(=O)CSc3nnnn3-c3ccccc3)c2C)cc1 | - | - | 65 | - | - | - | - | - | - | - | -
O=C(CC1NCCc2ccccc21)Nc1ccc(Cl)cc1 (configuration not stated) | - | - | 56 | . | - | - | - | - | - | - | -
CCOC(=O)CSc1nc(=O)n2ccccc2n1 | - | - | 68 | . | - | - | - | - | - | - | -
O=C(Nc1ccc2ccccc2c1)c1cnccn1 | - | - | - | - | - | - | . | . | . | . | .
CCOC(=O)C(C)(C)NS(=O)(=O)c1ccc(Cl)c([N+](=O)[O-])c1 | - | - | - | - | - | - | . | . | . | . | .

Compound activity as filed in PubChem.
